Series [1] is described as follows: Toxicity against brine shrimp. It is filed as organism-based. The conditions noted are these: artemia, in vivo; read-out: LD50 (the source's name). Put shortly: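 Brine shrimp lethality follows a literature procedure, with DMSO as the negative control and colchicine as the positive control. Lethality is expressed as LD50 in μM.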
In the next series the test system is Escherichia coli. Put plainly: Antimicrobial activity against Escherichia coli by broth microdilution method. In kind it is functional. Put shortly: (§1)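 Broth microdilution run per a cited literature method, with chloromycetin as the positive control. The read-out is the MIC in μg/mL.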
In general terms: In broth dilution the organism is exposed to a series of concentrations in liquid medium.

The subject of the next series is Micrococcus luteus. The series can be described thus: Antimicrobial activity against Micrococcus luteus by broth microdilution method. It is filed as functional. Put shortly:
as §1

SMILES strings stand for the structures. ≈ marks a conversion by molar mass, not a printed value.

As for `C=C(C)/C=C/c1ccc2c(c1OC)C(=O)OCc1cc(C)cc(O)c1O2`, in series [1], the LC50 was found to be 136 µM.

As usually defined, the MIC is the least concentration at which growth counts as inhibited. Read a high MIC as a need for much substance. For `CC(=O)OCc1cc(C)cc(O)c1Oc1ccc(CC=C(C)C)c(O)c1C(=O)O`, the MIC worked out at 16 µg/mL (≈ 40 µM) in the series with Escherichia coli and 64 µg/mL (≈ 160 µM) against Micrococcus luteus.

In the case of `COc1c(C(CC(C)C)OC)ccc(Oc2c(O)cc(C)cc2CO)c1C(=O)O` (stereo unspecified), the MIC was determined as 32 µg/mL (≈ 79.1 µM) against Escherichia coli and 256 µg/mL (≈ 633 µM) in the series on Micrococcus luteus.

As for `COc1c(/C=C/C(C)(C)OC)ccc2c1C(=O)OCc1cc(C)cc(O)c1O2`, in series [1], the LC50 is 72.6 µM.

Consider `COC(=O)[C@]12C(=O)[C@H](C)O[C@@H]3OC(=O)[C@](C)(C[C@H]4[C@]5(CO5)C5=CC(=O)OC(C)(C)C5=CC[C@@]41C)[C@@H]32` [BERKELEYACETAL B], for which the LC50 in series [1] was determined as 160 µM.

In the case of `O=C(N[C@H](CO)[C@H](O)c1ccc([N+](=O)[O-])cc1)C(Cl)Cl` [CHLORAMPHENICOL], the MIC with Escherichia coli and against Micrococcus luteus was 4 µg/mL (≈ 12.4 µM) in each case.

As for `COc1cc2c(c(OC)c1OC)-c1ccc(OC)c(=O)cc1[C@@H](NC(C)=O)CC2` [COLCHICINE], in series [1], the LC50 amounted to 71.1 µM.

On to `COc1c([C@@H](O)CC(C)C)ccc2c1C(=O)OCc1cc(C)cc(O)c1O2` [PENICILLIDE], for which the LC50 in series [1] came to 158 µM.

The values above are taken from ChEMBL document CHEMBL2163193, “Meroterpenoid and diphenyl ether derivatives from Penicillium sp. MA-37, a fungus isolated from marine mangrove rhizospheric soil” (J Nat Prod, 2012).
